A selection: hits, their analogues and other compounds. The true share with any hit is near 1.4%.
IDE act: activators of human insulin-degrading enzyme in cells | P14735 | HEK cells, FAbeta-B cleavage, fluorescence polarization; 0% vehicle, 100% cell-free pure enzyme wells | activation, % at 5.96 µM | 340,000 tested, 0.073% active;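 active = activation above the mean of all tested compounds plus 3 SD, set per screening campaign, cut at about 17% in these data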
TPT1 inh: blocks Candida albicans tRNA 2'-phosphotransferase | inhibition, % at 5 µM | 300,000 tested, 0.81% active | recombinant caTPT1, FP RNA substrate dephosphorylation;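 active = inhibition above the mean of all tested compounds plus 3 SD, set per screening campaign, cut at about 24% in these data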;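 also: plate controls were DMSO alone for no effect and ferristatin control at 100 nM for full effect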
CSN inh: blocks human CSN-mediated cullin deneddylation. Purified CSN, SCF-Nedd8-OG deneddylation, fluorescence polarization. AID 651999. Q92905. 360,000 tested, 0.38% active. inhibition, % at 12.5 µM;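 active = pattern-corrected inhibition above about 35%, with an unprinted fluorescence ratio check between 0.5 and 1.5, limit read from the data, passing the limit was not always enough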;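 also: 0% = enzyme with substrate and 100% = substrate without enzyme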
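Test system: purified human Csn5 enzyme expressed in HEK293T cells. Amount: 0.24 nM enzyme. Reagent: SCFSkp2-Nedd8OG substrate at 10 nM final. Schedule: 90 min incubation of compound, enzyme and substrate at room temperature. Detection: fluorescence polarization. Read-out: % inhibition of substrate cleavage by Csn5.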
IDE cell inh: inhibitors of human insulin-degrading enzyme in cells. P14735. 320,000 tested, 0.41% active. HEK cells, FAbetaB cleavage, fluorescence polarization. AID 434962. inhibition, % at 5.59 µM;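 active = percent inhibition above the average of all tested compounds plus 3 SD, set per screening campaign, cut at about 16% in these data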;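 also: IDE supplied by intact live HEK cells; FP after avidin binding of uncleaved biotin substrate so inhibition keeps polarization high; 0% = DMSO wells and 100% = 60 µM reference IDE inhibitor Ii1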
HNF4A DNA FP: change in binding of human HNF4 alpha to DNA | P41235 | HNF4a-FITC DNA binding, fluorescence polarization, 1 h | activity change, % at 10 µM | 360,000 tested, 0.3% active | AID 1224865; in the data active = activity change above about 30%, passing the limit was not always enough
Target sequence (P41235 whole entry, looked up): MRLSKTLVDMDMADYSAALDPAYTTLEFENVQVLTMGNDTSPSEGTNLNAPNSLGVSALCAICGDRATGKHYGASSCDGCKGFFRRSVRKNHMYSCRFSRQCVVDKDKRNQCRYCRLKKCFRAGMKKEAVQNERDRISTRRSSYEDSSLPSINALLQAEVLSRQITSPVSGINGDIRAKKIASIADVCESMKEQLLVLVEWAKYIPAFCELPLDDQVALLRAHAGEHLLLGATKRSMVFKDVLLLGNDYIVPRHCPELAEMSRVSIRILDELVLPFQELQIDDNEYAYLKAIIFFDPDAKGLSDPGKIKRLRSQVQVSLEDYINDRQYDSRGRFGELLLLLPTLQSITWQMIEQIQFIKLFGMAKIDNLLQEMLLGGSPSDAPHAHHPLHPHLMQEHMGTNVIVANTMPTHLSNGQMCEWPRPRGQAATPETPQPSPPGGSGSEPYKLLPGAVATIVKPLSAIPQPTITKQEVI
TPT1 inh confirm: TPT1 (C. albicans) inhibition, confirmation. inhibition, % at 5 µM. shares compounds with TPT1 inh. recombinant caTPT1, fluorescence polarization, RNase T1 coupled. 2,400 tested, 74% active;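 active = inhibition above the primary screen limit, the mean inhibition of all tested compounds plus 3 SD, cut at about 25% in these data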
RNase T1 inh: RNase T1 inhibition in TPT1 counter-screen | shares compounds with TPT1 inh | RNase T1 cleavage, fluorescence polarization, 1536-well | inhibition, % at 5 µM | 2,400 tested, 83% active;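 active = inhibition above the solvent-only control well mean plus 3 SD, limit set per screening run, cut at about 23% in these data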;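 also: plate controls were DMSO wells with enzyme for no effect and wells without RNase T1 for full effect; inhibitors block cleavage so intact labeled substrate keeps polarization high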
The depositor's hits bear a star.

O=C(Cc1ccc([N+](=O)[O-])cc1)N/N=C/c1ccc([N+](=O)[O-])o1 was read as IDE act 4, TPT1 inh 5, CSN inh 6, IDE cell inh 5 and HNF4A DNA FP 6.
For CN1CCc2c(sc(NC(=O)c3ccc(S(=O)(=O)N4CCc5ccccc54)cc3)c2C(N)=O)C1 the results were TPT1 inh 34*, IDE cell inh 8, TPT1 inh confirm 51* and RNase T1 inh 63*.
COc1ccc(OC)c2c1C(=O)c1ccccc1C2=O was read as TPT1 inh -140 and IDE cell inh -7.
`O=C(Nc1nccs1)c1ccc(N2C(=O)C3CCCCC3C2=O)cc1` (stereo not drawn) gave IDE act 1, TPT1 inh 65*, CSN inh 5, IDE cell inh 4, HNF4A DNA FP -5, TPT1 inh confirm 5 and RNase T1 inh 11.
Screening CCc1nn2c(N)c(/C=C3\C=Nc4ccccc43)c(=O)nc2s1 returned IDE act -1, TPT1 inh 10, CSN inh 4, IDE cell inh 2 and HNF4A DNA FP 1.
Cc1c(C(=O)NCCNc2ncc(C(F)(F)F)cc2Cl)cccc1[N+](=O)[O-] was read as IDE act 0, TPT1 inh -3, CSN inh -2, IDE cell inh 5 and HNF4A DNA FP 5.
CN1CCc2c(sc(/N=C/c3cc(Cl)ccc3O)c2C#N)C1 was read as IDE act -5, TPT1 inh 27*, CSN inh 23, IDE cell inh 1, HNF4A DNA FP 20, TPT1 inh confirm 28* and RNase T1 inh 38*.
`COc1ccc(N/C=C2\CCc3ccccc3C2=O)cc1` gave IDE act -5, TPT1 inh 51*, CSN inh 18, IDE cell inh 9, HNF4A DNA FP 22, TPT1 inh confirm 59* and RNase T1 inh 71*.
`CC(=O)N1C(=O)C(=C2C=C(C)OC(C)=C2)c2ccccc21` gave IDE act 1, TPT1 inh 27*, CSN inh 31, IDE cell inh -3, HNF4A DNA FP 138, TPT1 inh confirm 72* and RNase T1 inh 55*.
For COc1cccc(/C=c2\sc3nc(-c4cccs4)nn3c2=O)c1OC the results were IDE act 3, TPT1 inh 0, CSN inh 6, IDE cell inh -5 and HNF4A DNA FP -1.
`O=C(Cn1c(Cc2ccccc2)nc2ccccc21)NCc1ccc2c(c1)OCO2` gave IDE act 5, TPT1 inh 61*, CSN inh -1, IDE cell inh 5, HNF4A DNA FP 1, TPT1 inh confirm 10 and RNase T1 inh 16.
`COc1ccc(-c2c/c(=N\c3nc(-c4ccccc4)c(C)s3)c3ccccc3o2)cc1O` gave IDE act -2, TPT1 inh 27*, CSN inh 0, IDE cell inh 3, HNF4A DNA FP 12, TPT1 inh confirm 22 and RNase T1 inh 31*.
For Cn1c(=O)oc2cc(S(=O)(=O)N3CCN(c4ccc(F)cc4)CC3)ccc21 the results were IDE act -3, TPT1 inh 16, CSN inh 18, IDE cell inh 0 and HNF4A DNA FP 7.
For Nc1ccc2c(c1)CCC2=O the results were IDE act 10, TPT1 inh 24*, CSN inh 3, IDE cell inh 1, HNF4A DNA FP 11, TPT1 inh confirm 18 and RNase T1 inh 28*.
CCOc1ccc(-c2nc(C#N)c(N3CCN(C)CC3)o2)cc1 was read as IDE act 0, TPT1 inh 76*, CSN inh -2, IDE cell inh -3, HNF4A DNA FP 2, TPT1 inh confirm 5 and RNase T1 inh 5.
For CCOC(=O)C1=CN(C(C)C)CCC1=O the results were IDE act 5, CSN inh -4 and HNF4A DNA FP -3.
For N#C/C(=C\c1cc(O)c(O)c(O)c1)C(N)=O the results were IDE act -3, TPT1 inh 33*, CSN inh 14, IDE cell inh 2, HNF4A DNA FP 2, TPT1 inh confirm 27* and RNase T1 inh 36*.

Bioassay records as filed in PubChem BioAssay.
